# Data: PMC2905675 (Cell, 2010)
# “Also recorded” adds a separate entry of the source. Where two headings read alike, the source gives them in different places. No end group written: not given here.
# Key:
# [1] = system: capsaicin-sensitive trigeminal neurons; test: Whole cell patch clamp recordings from capsaicin-sensitive trigeminal neurons; type: cell-based, mouse; details: capsaicin 1 μM
# [2] = system: TRPV1; type: cell-based, rat; details: outside-out patches containing a single functional TRPV1 channel; capsaicin 1 μM
# [3] = target: T1, rat TRPV1 (Rattus norvegicus, UniProt O35433); test: Whole-cell patch-clamp recording from TRPV1-expressing HEK293 cells; type: cell-based
# [4] = system: X. laevis frog TRPV1 (xTRPV1); test: Two-electrode voltage clamp, Xenopus oocytes expressing wild type frog TRPV1; type: cell-based; details: +80 mV
# Summary of the method: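 Frog TRPV1 coding sequence cloned from trigeminal and dorsal root ganglion RNA. cRNA made by T7 transcription; stage V–VI oocytes injected with 3–50 ng per oocyte and recorded 3-7 days later in normal frog Ringer's buffered with HEPES (pH 7.4) or MES (pH 5.5). Toxins expressed recombinantly in E. coli, His tag removed by TEV protease, concentration set from predicted 280 nm extinction coefficient.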
# [5] = system: rat TRPV1 (A657P); test: Whole cell patch clamp, HEK293 cells expressing rat TRPV1; type: cell-based; details: +80 mV
# [6] = target: FLAG-TRPV1 (rat) (rat) (UniProt O35433)
# [7] = target: FLAG-TRPV1 (rat) (rat) (UniProt O35433); remark: listed apart in the source
# [8] = target: T1, rat TRPV1; test: Calcium imaging dose-response in TRPV1-expressing HEK293 cells; type: cell-based; details: ruthenium red 10 μM co-applied
# [9] = system: rat Kv2.1 I273Y; type: cell-based; details: VaTx1 20 μM; n = 3-5 cells per trace
# [10] = system: rat Kv2.1 F274R; type: cell-based; details: VaTx1 20 μM; n = 3-5 cells per trace
# [11] = system: rat Kv2.1 E277K; type: cell-based; details: VaTx1 20 μM; n = 3-5 cells per trace
# T1 sequence (O35433 whole entry): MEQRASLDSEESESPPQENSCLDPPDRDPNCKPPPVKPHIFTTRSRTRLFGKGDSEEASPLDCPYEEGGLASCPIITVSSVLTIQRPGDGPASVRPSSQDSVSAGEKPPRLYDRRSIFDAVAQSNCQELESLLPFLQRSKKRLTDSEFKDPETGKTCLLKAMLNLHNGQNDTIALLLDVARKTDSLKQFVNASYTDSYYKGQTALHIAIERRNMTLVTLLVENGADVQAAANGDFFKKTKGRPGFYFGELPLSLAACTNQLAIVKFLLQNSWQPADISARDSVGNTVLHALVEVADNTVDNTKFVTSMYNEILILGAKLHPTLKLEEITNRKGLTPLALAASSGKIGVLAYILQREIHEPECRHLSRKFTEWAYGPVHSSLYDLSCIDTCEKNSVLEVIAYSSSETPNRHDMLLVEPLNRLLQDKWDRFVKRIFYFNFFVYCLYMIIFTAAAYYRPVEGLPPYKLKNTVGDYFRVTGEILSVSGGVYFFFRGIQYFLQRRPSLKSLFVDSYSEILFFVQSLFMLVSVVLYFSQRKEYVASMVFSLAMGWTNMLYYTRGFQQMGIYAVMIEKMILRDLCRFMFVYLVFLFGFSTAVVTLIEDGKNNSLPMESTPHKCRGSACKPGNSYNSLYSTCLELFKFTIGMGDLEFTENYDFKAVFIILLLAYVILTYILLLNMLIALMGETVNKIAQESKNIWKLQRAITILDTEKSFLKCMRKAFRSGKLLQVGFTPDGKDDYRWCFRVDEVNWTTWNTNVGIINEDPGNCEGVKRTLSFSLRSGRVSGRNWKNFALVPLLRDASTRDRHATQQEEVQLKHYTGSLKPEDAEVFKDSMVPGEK
# Sequence of FLAG-TRPV1 (rat) (rat) (O35433 whole entry): as above
# Sequence of recombinant DkTx (P0CH43 whole entry): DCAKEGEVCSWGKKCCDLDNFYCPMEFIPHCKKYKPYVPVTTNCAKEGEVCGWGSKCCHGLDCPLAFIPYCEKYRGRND
# Sequence of native DkTx (double-knot toxin) (P0CH43 whole entry): as above
molecule,measurement,setting,value
COc1cc(CNC(=O)CCCC/C=C/C(C)C)ccc1O [capsaicin],time for evoked currents to return to baseline after washout,[1],≤ 10 s
same,unitary conductance of single channel events,[2],118 pS
same,"τoff, time constant of current decay on washout",[3],0.17 min
same,sensitivity of frog TRPV1 (xTRPV1),[4],responds
same,sensitivity of rat TRPV1 (A657P),"[5]; DkTx 2 μM, VaTx3 2 μM, capsaicin 1 μM",retained sensitivity
recombinant DkTx (from UniProt P0CH43 1-79) (peptide),"EC50 of TRPV1 activation, calcium imaging of TRPV1-expressing HEK293 cells",[6],140 nM
native DkTx (double-knot toxin) (from UniProt P0CH43 1-79) (peptide),"EC50 of TRPV1 activation, calcium imaging of TRPV1-expressing HEK293 cells",[6],230 nM
"K2 (Knot 2, C-terminal ICK peptide of DkTx-HYR)","EC50 of TRPV1 activation, calcium imaging of TRPV1-expressing HEK293 cells",[7],970 nM
"K1 (Knot 1, N-terminal ICK peptide of DkTx-HYR)","EC50 of TRPV1 activation, calcium imaging of TRPV1-expressing HEK293 cells",[7],8900 nM
N.N.N.N.N.N.N.N.N.N.N.N.N.N.[Cl-].[Cl-].[Cl-].[Cl-].[Cl-].[Cl-].[O-2].[O-2].[Ru+3].[Ru+3].[Ru+4] [ruthenium red],effect on DkTx-evoked calcium increases,[8],inhibits toxin-evoked responses
"VaTx1: vanillotoxin, ICK peptide from the Trinidad Chevron tarantula (Psalmopoeus cambridgei) that activates TRPV1 and inhibits Kv2.1 (SECRWFMGGCDSTLDCCKHLSCKMGLYYCAWDGTF; ends and bridges not checked; cysteine pairing not given here)",effect of I273Y mutation on VaTx1-mediated inhibition of Kv2.1,[9],modest effect; also recorded: no substantial effect
same,effect of F274R mutation on VaTx1-mediated inhibition of Kv2.1,[10],eliminated VaTx1-mediated inhibition
same,effect of E277K mutation on VaTx1-mediated inhibition of Kv2.1,[11],eliminated VaTx1-mediated inhibition
same,activation of wild type rat TRPV1 currents,"[3]; VaTx1 100 μM, whole cell patch clamp, +80 mV",activation
same,VaTx1 activation of TRPV1 (A657P),[5]; VaTx1 100 μM,abolished
